N-glyco inh = N-linked glycosylation inhibition. D54 ERlucT glycosylation luciferase reporter, 24 h; percent of 100 nM tunicamycin response. reporter increase, % at 12.5 µM. 360,000 tested, 0.23% active. AID 588692;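 active = mean luciferase reporter signal, scaled so untreated is 0 and the glycosylation-blocking control 100, at or above a set limit in every replicate; inconclusive = mean reaches the limit but not every replicate does; inactive = mean below the limit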;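 note: luciferase carries N-glycosylation sites so blocking glycosylation raises the light; 0% = median of neutral control wells and 100% = median of 100 nM tunicamycin wells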
T cell HTS = modulates CD8 T cell binding to vesicles. 2C CD8+ T cell-vesicle binding, flow cytometry; stronger effect = lower value. response (vesicle binding), % at 7 µM. 330,000 tested, 0.068% active. AID 2052;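 active = response, share of CD8 T cells binding vesicles, and their 90th percentile fluorescence all below set limits, cut at about 80% in these data, passing the limit was not always enough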;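 note: values below 100% mean blocked vesicle binding to the CD8+ T cells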
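Incubation: binding step 1.5 h, 37 °C, antibody labelling 20 min, ice; system: murine 2C transgenic CD8+ T lymphocytes; technique: cytometric PE anti-B7-1 and Alexa647 anti-CD8 signals after 1% paraformaldehyde fixation; also added: QL9-charged Drosophila Ld/ICAM-1/B7-1 vesicles; control set: naked versus QL9-loaded vesicles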
ALR H2O2 inh = blocks human ALR sulfhydryl oxidase activity. P55789. purified ALR, DTT oxidation, H2O2 HRP-luminol luminescence. inhibition, % (no concentration beside the values). 290,000 tested, 3.8% active. AID 485317;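 active = mean replicate inhibition above about 79%, with every replicate also reaching it, limit read from the data; inconclusive = only one of the two criteria met; inactive = mean below limit and not every replicate reaching it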
Target sequence (P55789 whole entry, looked up): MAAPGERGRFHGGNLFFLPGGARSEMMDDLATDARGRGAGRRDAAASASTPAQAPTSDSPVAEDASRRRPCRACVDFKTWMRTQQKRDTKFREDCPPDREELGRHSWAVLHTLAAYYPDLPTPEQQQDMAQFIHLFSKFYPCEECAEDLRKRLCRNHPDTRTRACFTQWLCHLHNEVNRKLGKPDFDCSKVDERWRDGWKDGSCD
* marks the source's active call; other numbers are inactive results; i = inactive; ? = inconclusive; . = no result shown; ! = a repeat was not active. The full list was thinned out, with hits kept by preference.

SMILES	N-glyco inh	T cell HTS	ALR H2O2 inh
O=C(Nc1ccccc1)N1CCc2c([nH]c3ccccc23)C1C(F)(F)F (stereo not given)	-1	32*	0
O=C(Cc1ccc(Br)cc1)NCCc1ccc(F)cc1	-7	220	-2
CC(=O)Nc1ccc(N(C(=O)CNC(=O)c2cccs2)C(C(=O)NCC2CCCO2)c2ccccc2)cc1 (stereo not given)	4	298	-2
CCOC(=O)C(Cc1ccccc1)C(=O)Nc1ccc(N(CC)CC)cc1 (stereo not given)	-1	0	99*
Nc1ccc2sc(N)nc2c1	3	386	91*
O=C(CN1CCN(c2ccc(O)cc2)CC1)Nc1cc(S(=O)(=O)N2CCCCC2)ccc1Cl	-4	280	45
Cc1cccc(N/N=C/c2ccncc2)c1	2	308	99*
CN(C)c1ccc(N=Nc2ccccc2C(=O)OCC(=O)NCC2CCCCC2)cc1	-11	277	1
COC(=O)c1cc2ccccc2n1S(=O)(=O)c1ccccc1	-3	224	.
Cc1csc(NC(C)c2nc3cc(Cl)c(Cl)cc3n2CCCO)n1 (stereo not given)	2	365	45
O=C(N/N=C/c1sc2ccccc2c1O)c1ccccc1	-15	120	88*
Cc1cc(C(=O)Nc2cccc(C(=O)O)c2)c(C)o1	0	169	9
Cc1cccnc1C(NC(=O)C1CCN(Cc2ccc3ccccc3n2)CC1)c1ccc(Cl)cc1 (stereo not given)	-4	.	.
CSc1ccc(CN2CCC(n3nccc3NC(=O)c3ccccc3C)CC2)cc1	2	369	-2
CCOC(=O)C1CCCN(C(=O)C2(c3ccc(Cl)cc3)CCCC2)CC1 (stereo not given)	-3	.	.
COCCNC(=O)C(=O)NCC(c1ccc2c(c1)OCO2)N1CCN(c2ccc(F)cc2)CC1 (stereo not given)	1	40	31
O=C1CC(NNC(=O)c2ccccc2)C(=O)N1 (stereo not given)	0	660	3
CC[C@H](C)C(=O)O[C@H]1C[C@@H](C)C=C2C=C[C@H](C)[C@H](CC[C@@H]3C[C@@H](O)CC(=O)O3)[C@H]21	69*!	713	-24
CCC1(c2ccc(F)cc2)NC(=O)N(CC(=O)c2cc(C)n(C3CC3)c2C)C1=O (stereo not given)	-2	370	.
CCCCN1C[C@H](c2ccc(OC)cc2)[C@@H](CC(=O)Nc2ccc(Br)cc2)C1=O	0	.	.
Cc1ccc2nc(SCC(=O)c3ccc(Cl)s3)[nH]c2c1	3	134	-5
COc1cc(-c2nnc(-c3cc(OC)c(OC)c(OC)c3)o2)cc(OC)c1OC	-1	281	0
OC(c1cccc(Cl)c1)c1ncc(-c2ccccc2Cl)[nH]1 (stereo not given)	-1	.	.
CCc1csc(CCNC(=O)C2CCC(=O)N(Cc3cccc(C(F)(F)F)c3)C2)n1 (stereo not given)	-1	136	-2
CC1(C)Cc2c(c(=S)nc(-c3ccccc3)n2Cc2cccnc2)CO1	0	418	.
SMILES	N-glyco inh	T cell HTS	ALR H2O2 inh
Cc1ccc(NC(=O)CN(C)C(=O)CSc2nnc(C)s2)cc1	-1	157	4
Cc1ccc(C(=O)OC(C)CN2C(C)CCCC2C)cc1 (stereo not given)	1	228	-11
O=C(O)C1Nc2ccc(OC(F)(F)F)cc2C2C=CCC12 (stereo not given)	.	691	97*
COc1ccc(NC2=CC(=O)N(C)C2=O)cc1	0	210	5
Cc1nc2c3ccccc3nc(NNC(=O)CCC(=O)N3CCN(c4ccc(F)cc4)CC3)n2n1	2	320	90*
Cc1cccc(CS(=O)(=O)c2ncc(Cl)c(C(=O)Nc3c(C)cccc3C)n2)c1	-12	217	98*
O=C(c1cn(Cc2ccccc2)nc1-c1ccccc1)N1CCN(c2ccccn2)CC1	51*	252	0
COc1cccc(NC(=O)N(C)C[C@H]2Oc3cc(Br)ccc3S(=O)(=O)N([C@H](C)CO)C[C@H]2C)c1	-1	.	.
Cc1ccc(-n2c(-c3nn(C)cc3Cl)n[nH]c2=S)cc1	1	293	58
Cc1ccc(-c2nc(CSc3nc4ccccc4c(=O)n3C)cs2)cc1	0	76	98*
CCc1nc(SCC(=O)Nc2ccc(N(CC)CC)cc2)n[nH]1	2	.	.
O=C(NCc1ccccc1)c1cc(C2CCCCN2C(=O)c2ccc3c(c2)CCO3)on1 (stereo not given)	0	.	.
O=C(CSc1nc2c(c(=O)n1-c1ccccc1)SCC2)N1CCOCC1	-1	850	-1
COc1cc2nc(-c3ccc(Br)o3)oc(=O)c2cc1OC	-1	916	5
CN1/C(=C\C=C2/SC(=S)N(CC(=O)O)C2=O)C(C)(C)c2ccccc21	-1	221	98*
Cc1nc2cc(C(=O)N3c4ccccc4CC3C)ccc2s1 (stereo not given)	11	268	-10
Cc1[nH]c(=O)[nH]c(=O)c1S(=O)(=O)N1CCN(c2ccccc2F)CC1	5	306	-10
CN(C)CCCNS(=O)(=O)c1ccc(N2CCC(c3ccc(Cl)cc3)=N2)cc1	.	505	91*
Cn1cc(Cl)c(-c2n[nH]c(=S)n2-c2ccc(F)cc2)n1	0	i	88*
Oc1ccc(/C=N/Nc2cccc3cccnc23)c(O)c1	-7	197	84*
C=CCn1c(SCC(=O)Nc2nc(C)cs2)nnc1C(C)NC(=O)c1ccccc1Cl (stereo not given)	1	362	94*
CCOC(=O)C(=NCCOC)NNc1cc(Cl)ccc1Cl	1	308	.
CCN(C(=O)COC(=O)/C(C#N)=C/c1cc(C)n(CCOC)c1C)c1c(N)n(Cc2ccccc2)c(=O)[nH]c1=O	0	.	.
Cc1cc(SC#N)cc(C)c1NC(=O)CCl	?	291	?
COCCN(CCOC)Cc1cc(=O)oc2cc3c(cc12)CCC3	0	511	.
SMILES	N-glyco inh	T cell HTS	ALR H2O2 inh
COc1ccccc1C(=O)NC(=O)CSc1ccc(C)c(C)c1	0	319	97*
N#CC1(Nc2cccc(Cl)c2)CCCC1	-2	.	.
Nc1c(-c2ccccc2)c(CSc2nc3ccccc3[nH]2)nn1-c1ccc(Cl)cc1	6	281	.
O=C1/C(=C/c2ccc(N3CCCC3)cc2)NC(=S)N1C1CC1	1	101	97*
COc1c(-c2ccc([N+](=O)[O-])cc2[N+](=O)[O-])c(=O)n(C)c(=O)n1C	-1	114	-13
CC(OC(=O)Cc1ccsc1)C(=O)Nc1ccc(C(N)=O)cc1 (stereo not given)	1	932	.
CCCCSc1nc(C)cc(SCC(=O)N/N=C/c2ccccc2)n1	-4	430	-2
Cc1cccc(-c2nc(CS(=O)CC(=O)NCCc3ccc(Cl)cc3)c(C)o2)c1 (stereo not given)	0	167	91*
